In ChEMBL document CHEMBL3856196, “3-(Benzodioxan-2-ylmethoxy)-2,6-difluorobenzamides bearing hydrophobic substituents at the 7-position of the benzodioxane nucleus potently inhibit methicillin-resistant Sa and Mtb cell division” (Eur J Med Chem, 2016):
Converted amounts (≈) assume the structure as drawn. The source made the active and inactive calls. The calls are words filed in the database; no cut-off is given here.

What was measured:
Staphylococcus aureus [1] = assay: Antibacterial activity against […] Staphylococcus aureus ATCC 29213 after 16 hrs by spectrophotometric analysis; type: functional; details: ATCC 29213, 16 h
[2] = Therapeutic index, ratio of TD90 for human MRC5 cells to MBC for […] Staphylococcus aureus ATCC 29213; type: cell-based; details: read-out: TI
Method in brief: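 Ratio of TD₉₀ (MTT assay on MRC-5, 24 h exposure) to MBC against MRSA ATCC 29213 (LB tube assay, wash-out and overnight regrowth by OD600).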

[3] = molecular target: T1, Cell division protein FtsZ (Staphylococcus aureus) (UniProt P0A031); assay: Inhibition of Staphylococcus aureus FtsZ assessed as increase in cell volume at 1 ug/ml after overnight incubation by phase-contrast light microscopic analysis
T1 sequence (whole entry): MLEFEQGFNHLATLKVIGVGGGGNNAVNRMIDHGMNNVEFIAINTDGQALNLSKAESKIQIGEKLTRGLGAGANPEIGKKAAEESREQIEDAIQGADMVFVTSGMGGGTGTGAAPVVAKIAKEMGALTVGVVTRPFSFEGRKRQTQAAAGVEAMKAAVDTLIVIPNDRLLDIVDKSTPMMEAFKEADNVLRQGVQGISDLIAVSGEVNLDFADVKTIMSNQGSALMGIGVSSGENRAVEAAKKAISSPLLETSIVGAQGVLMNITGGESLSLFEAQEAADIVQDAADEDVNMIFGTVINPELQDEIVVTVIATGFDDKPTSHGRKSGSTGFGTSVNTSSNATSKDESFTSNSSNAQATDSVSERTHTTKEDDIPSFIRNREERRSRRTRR
Method in brief: (§1)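 S. aureus grown overnight with compound at levels starting from the previously determined MIC. Untreated cultures served as negative control. Examined by phase-contrast microscopy at 630×.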

[4] = molecular target: T1, Cell division protein FtsZ (Staphylococcus aureus); assay: Inhibition of Staphylococcus aureus FtsZ assessed as cellular desegregation at 1 ug/ml after overnight incubation by phase-contrast light microscopic analysis; method in brief: as §1
[5] = molecular target: T1, Cell division protein FtsZ (Staphylococcus aureus); assay: Inhibition of Staphylococcus aureus FtsZ assessed as cellular desegregation at 1 ug/ml after 16 hrs by transmission electron microscopic analysis
Method in brief: (§2)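 S. aureus at 10⁹ cells/ml grown 16 h at 37 °C with compound, untreated control included. Cells were pelleted at 3100 × g for 5 min, fixed in 2.5% glutaraldehyde in 0.1 M Na cacodylate pH 7.4 for 1 h at 4 °C, post-fixed in 1% OsO₄ for 1 h at 4 °C, and examined by TEM for septum and ultrastructure.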

[6] = Cytotoxicity against human MRC5 cells assessed as reduction in cell viability after 24 hrs by MTT assay; type: toxicity, cell-based; details: mrc5, 24 h
Method in brief: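 MRC-5 lung fibroblasts (DMEM, 10% heat-inactivated calf serum, 37 °C, 5% CO₂) at 10⁴ cells/well were exposed 24 h to twofold serial dilutions in DMEM. Then 1 mg/ml MTT in serum-free DMEM for 3 h, DMSO solubilisation, A570. Cytotoxicity % = 100 − (sample OD/untreated OD) × 100; TD₅₀/TD₉₀ are concentrations cutting viability 50/90%.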

[7] = molecular target: T1, Cell division protein FtsZ (Staphylococcus aureus); assay: Inhibition of Staphylococcus aureus FtsZ assessed as bacterial swelling at 1 ug/ml after overnight incubation by phase-contrast light microscopic analysis; method in brief: as §1
[8] = molecular target: T1, Cell division protein FtsZ (Staphylococcus aureus); assay: Inhibition of Staphylococcus aureus FtsZ assessed as alteration in septum formation at 0.5 ug/ml after 16 hrs by transmission electron microscopic analysis; method in brief: as §2
Staphylococcus aureus [9] = assay: Antibacterial activity against methicillin-resistant Staphylococcus aureus clinical isolates after 24 hrs by CLSI […] broth microdilution method; type: functional; details: for MBC: read-out: MBC99.9
Method in brief: (§3)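 CLSI broth microdilution on clinical isolates. Log-phase bacteria in saline at 1–2 × 10⁵ CFU/mL were mixed with compounds diluted in LB, final 0.097–100 μg/mL, for 24 h at 37 °C. MIC is the lowest concentration with total growth inhibition. For MBC, clear wells were plated on sheep-blood agar for 18 h; >99.9% kill versus untreated control. Triplicate.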

Staphylococcus aureus [10] = assay: Antibacterial activity against methicillin-susceptible Staphylococcus aureus clinical isolates after 24 hrs by CLSI […] broth microdilution method; type: functional; details: for MBC: read-out: MBC99.9; method in brief: as §3
Staphylococcus aureus [11] = assay: Antibacterial activity against methicillin-susceptible Staphylococcus aureus; type: functional
[12] = tested on: Mycobacterium tuberculosis; assay: Inhibition of FtsZ polymerization in GFP-tagged Mycobacterium tuberculosis assessed as presence of elongated cells with enlarged bacterial pole at 4 ug/ml by fluorescence-based microscopic analysis
Method in brief: (§4)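 GFP-expressing M. smegmatis or M. tuberculosis grown at subMIC concentrations on glass coverslips in 7H9/ADC/Tween 80. Cells were fixed with phosphate-buffered 4% paraformaldehyde and examined by fluorescence microscopy at 100× for cell morphology.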

[13] = tested on: Mycolicibacterium smegmatis; assay: Inhibition of FtsZ polymerization in GFP-tagged Mycobacterium smegmatis assessed as presence of elongated cells with enlarged bacterial pole at 4 ug/ml by fluorescence-based microscopic analysis; method in brief: as §4
[14] = tested on: Mycobacterium tuberculosis; assay: Antitubercular activity against Mycobacterium tuberculosis H37Rv by Alamar blue assay; type: functional
Method in brief: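 M. tuberculosis in 7H9 medium with ADC and 0.05% Tween 80; MIC by microplate Alamar Blue assay.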

[15] = molecular target: T1, Cell division protein FtsZ (Staphylococcus aureus); assay: Inhibition of Staphylococcus aureus FtsZ assessed as increase in cell volume at 0.5 ug/ml after overnight incubation by phase-contrast light microscopic analysis; method in brief: as §1
Enterococcus faecalis [16] = assay: Antibacterial activity against vancomycin-susceptible Enterococcus faecalis clinical isolates after 24 hrs by CLSI […] broth microdilution method; type: functional; details: for MBC: read-out: MBC99.9; method in brief: as §3
Enterococcus faecalis [17] = assay: Antibacterial activity against vancomycin-resistant Enterococcus faecalis clinical isolates after 24 hrs by CLSI […] broth microdilution method; type: functional; details: for MBC: read-out: MBC99.9; method in brief: as §3
[18] = molecular target: T1, Cell division protein FtsZ (Staphylococcus aureus); assay: Inhibition of Staphylococcus aureus FtsZ assessed as cellular desegregation at 0.5 ug/ml after overnight incubation by phase-contrast light microscopic analysis; method in brief: as §1
[19] = molecular target: T1, Cell division protein FtsZ (Staphylococcus aureus); assay: Inhibition of Staphylococcus aureus FtsZ assessed as bacterial swelling at 0.5 ug/ml after overnight incubation by phase-contrast light microscopic analysis; method in brief: as §1
Staphylococcus aureus [20] = assay: Antibacterial activity against Staphylococcus aureus; type: functional

SMILES: NC(=O)c1c(F)ccc(OCC2CCc3ccccc3C2)c1F (centres undefined)
- MIC (Staphylococcus aureus [1]): > 100 µg/mL

SMILES: COC(=O)c1ccc2c(c1)OC(COc1ccc(F)c(C(N)=O)c1F)CO2 (centres undefined)
- MBC (Staphylococcus aureus [1]): 0.625 µg/mL (≈ 1.65 µM)
- MIC (Staphylococcus aureus [1]): 0.625 µg/mL (≈ 1.65 µM)
- selectivity ratio [2]: > 1280
- inhibition [3]: Active
- inhibition [4]: Active
- inhibition [5]: Active
- TD90 [6]: > 1280 µg/mL
- inhibition [7]: Active

SMILES: NC(=O)c1c(F)ccc(OCc2ccc3c(c2)OCCO3)c1F
- MBC (Staphylococcus aureus [1]): 100 µg/mL (≈ 311 µM)
- MIC (Staphylococcus aureus [1]): 100 µg/mL (≈ 311 µM)

SMILES: NC(=O)c1c(F)ccc(OC[C@@H]2COc3ccc(Cl)cc3O2)c1F
- inhibition [8]: Active
- MIC90 (Staphylococcus aureus [9]): 1 µM
- MBC (Staphylococcus aureus [9]): 0.78 µg/mL (≈ 2.19 µM)
- MIC90 (Staphylococcus aureus [10]): 0.5 µM
- MBC (Staphylococcus aureus [10]): 1 µM
- MIC90 (Staphylococcus aureus [11]): 0.7 µM (≈ 0.249 µg/mL)
- inhibition [12]: Active
- inhibition [13]: Active
- MIC [14]: 8 µg/mL (≈ 22.5 µM)
- inhibition [15]: Active
- MIC90 (Enterococcus faecalis [16]): 25 µg/mL (≈ 70.3 µM)
- MBC (Enterococcus faecalis [16]): 50 µg/mL (≈ 141 µM)
- MIC90 (Enterococcus faecalis [17]): 25 µg/mL (≈ 70.3 µM)
- MBC (Enterococcus faecalis [17]): 50 µg/mL (≈ 141 µM)

SMILES: NC(=O)c1c(F)ccc(OCC2COc3ccccc3C2)c1F (centres undefined)
- MBC (Staphylococcus aureus [1]): 100 µg/mL (≈ 313 µM)
- MIC (Staphylococcus aureus [1]): 100 µg/mL (≈ 313 µM)

SMILES: C#Cc1ccc2c(c1)OC(COc1ccc(F)c(C(N)=O)c1F)CO2 (centres undefined)
- MBC (Staphylococcus aureus [1]): 0.625 µg/mL (≈ 1.81 µM)
- MIC (Staphylococcus aureus [1]): 0.313 µg/mL (≈ 0.906 µM)
- inhibition [18]: Active
- selectivity ratio [2]: 640
- inhibition [15]: Active
- inhibition [19]: Active
- TD90 [6]: 400 µg/mL

SMILES: NC(=O)c1c(F)ccc(OCC2COc3ccc(N)cc3O2)c1F (centres undefined)
- MBC (Staphylococcus aureus [1]): 100 µg/mL (≈ 297 µM)
- MIC (Staphylococcus aureus [1]): 100 µg/mL (≈ 297 µM)

SMILES: NC(=O)c1c(F)ccc(OCC2COc3ccccc3O2)c1F (centres undefined)
- MIC90 (Staphylococcus aureus [9]): 3.12 µg/mL
- MBC (Staphylococcus aureus [9]): 6.25 µg/mL (≈ 19.5 µM)
- MIC90 (Staphylococcus aureus [10]): 3.12 µg/mL
- MBC (Staphylococcus aureus [10]): 12.5 µg/mL
- MIC (Staphylococcus aureus [20]): 5 µg/mL (≈ 15.6 µM)
- MIC [14]: 16 µg/mL (≈ 49.8 µM)
- MIC90 (Enterococcus faecalis [16]): 25 µg/mL (≈ 77.8 µM)
- MBC (Enterococcus faecalis [16]): 50 µg/mL (≈ 156 µM)
- MIC90 (Enterococcus faecalis [17]): 25 µg/mL (≈ 77.8 µM)
- MBC (Enterococcus faecalis [17]): 50 µg/mL (≈ 156 µM)

SMILES: NC(=O)c1ccc2c(c1)OC(COc1ccc(F)c(C(N)=O)c1F)CO2 (centres undefined)
- MIC (Staphylococcus aureus [1]): > 100 µg/mL

SMILES: NC(=O)c1c(F)ccc(OCC2COc3cc(Cl)c(Cl)cc3O2)c1F (centres undefined)
- MBC (Staphylococcus aureus [1]): 5 µg/mL (≈ 12.8 µM)
- MIC (Staphylococcus aureus [1]): 2.5 µg/mL (≈ 6.41 µM)
- MIC90 (Staphylococcus aureus [9]): 3.12 µg/mL
- MBC (Staphylococcus aureus [9]): 6.25 µg/mL (≈ 16 µM)
- MIC90 (Staphylococcus aureus [10]): 3.12 µg/mL
- MBC (Staphylococcus aureus [10]): 6.25 µg/mL
- MIC [14]: 16 µg/mL (≈ 41 µM)
- MIC90 (Enterococcus faecalis [16]): 6.25 µg/mL (≈ 16 µM)
- MBC (Enterococcus faecalis [16]): 50 µg/mL (≈ 128 µM)
- MIC90 (Enterococcus faecalis [17]): 12.5 µg/mL (≈ 32 µM)
- MBC (Enterococcus faecalis [17]): 50 µg/mL (≈ 128 µM)

SMILES: CS(=O)(=O)Nc1ccc2c(c1)OC(COc1ccc(F)c(C(N)=O)c1F)CO2 (centres undefined)
- MIC (Staphylococcus aureus [1]): > 100 µg/mL
